For data set [1], the system named is Homo sapiens. As to the kind of experiment: Ratio of AUC (0 to 12 hrs) in HIV-1 infected patient assessed as beta-D-dioxolane guanosine level at 500 mg, po bid on day 10 to AUC (0 to 12 hrs) in HIV-1 infected patient assessed as beta-D-dioxolane guanosine level at 500 mg, po bid on day 1. Type of data set: ADME, organism-based. The conditions noted are these: in vivo. The essentials:
(§1)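 Untreated Hispanic HIV-1-infected adults (viral load ≥5,000 copies/ml, CD4 ≥200 cells/mm3). Blood was drawn into DCF-containing EDTA tubes on day 1 (0–12 h) and on day 10 (0–48 h post last dose), then stored at −80°C. Plasma was methanol-extracted with an internal standard and run by LC-MS/MS (2–3,000 ng/ml AMDX/DXG; 2–5,000 ng/ml ZDV). Noncompartmental analysis assumed extravascular input; τ = 12 h; geometric means reported; accumulation was taken as AUCτ day 10/day 1.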

The subject of data set [2] is Homo sapiens. As to the kind of experiment: Cmax in HIV-1 infected patient assessed as beta-D-dioxolane guanosine level at 500 mg, po bid on day 10 by LC-MS/MS analysis. Details: dose 500 mg, route oral. Format: ADME, organism-based. The following applies: in vivo. The method in brief: as §1
In data set [3] the test system is Homo sapiens. As to the kind of experiment: Tmax in HIV-1 infected patient assessed as beta-D-dioxolane guanosine level at 500 mg, po bid on day 10 coadministered with 300 mg, po bid zidovudine by LC-MS/MS analysis. Format: ADME, organism-based. The following applies: in vivo. The method in brief: (§2)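 Treatment-naive Hispanic HIV-1-infected adults (≥5,000 RNA copies/ml, CD4 ≥200 cells/mm3). Blood drawn after first dose on day 1 (0–12 h) and after last dose on day 10 (0–48 h) into DCF-containing EDTA tubes to block ex vivo deamination, centrifuged, plasma stored −80°C. Methanol extraction with internal standard, LC-MS/MS (linear 2–3,000 ng ml−1 for AMDX and DXG). Noncompartmental analysis assuming extravascular input; geometric means reported.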

Data set [4] relates to Homo sapiens. As to the kind of experiment: Cmax in HIV-1 infected patient assessed as beta-D-dioxolane guanosine level at 500 mg, po bid on day 10 coadministered with 300 mg, po bid zidovudine by LC-MS/MS analysis. Format: ADME, organism-based. Details: dose 500 mg, route oral. The conditions noted are these: in vivo. The essentials: as §1
In data set [5] the test system is Homo sapiens. The experiment in a line: AUC (0 to 12 hrs) in HIV-1 infected patient assessed as beta-D-dioxolane guanosine level at 500 mg, po bid on day 10 by LC-MS/MS analysis. Type of data set: ADME, organism-based, Plasma. Details: dose 500 mg, time < 12 hr, route oral. The following applies: in vivo. The method in brief:
as §1

Data set [6] has as its system Homo sapiens. The experiment in a line: Cmax in HIV-1 infected patient assessed as beta-D-dioxolane guanosine level at 500 mg, po bid on day 1 by LC-MS/MS analysis. The following applies: in vivo. Details: dose 500 mg, route oral. Format: ADME, organism-based. The essentials:
as §1

A short description of data set [7]: Drug level in HIV-1 infected patient urine assessed as beta-D-dioxolane guanosine level at 500 mg, po bid on day 10 coadministered with 300 mg, po bid zidovudine by LC-MS/MS analysis. Format: ADME, organism-based. The conditions noted are these: human, in vivo. The method in brief:
(§3)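 At steady state (day 10), urine collected over one 12-h dose interval was analyzed by LC-MS/MS for AMDX, DXG, ZDV and ZDV-5′-O-glucuronide. Samples were diluted 100-fold, and the assay was linear from 1 to 500 μg/ml. Results are expressed as percentage of the dose recovered as each analyte (geometric means). Subjects were untreated HIV-1-infected adults.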

Data set [8] concerns Homo sapiens. As to the kind of experiment: Apparent oral clearance in HIV-1 infected patient assessed as beta-D-dioxolane guanosine level at 500 mg, po bid on day 10 coadministered with 300 mg, po bid zidovudine by LC-MS/MS analysis. The following applies: in vivo. Type of data set: ADME, organism-based. The method in brief:
as §1

The test system of data set [9] is Homo sapiens. The experiment in a line: Tmax in HIV-1 infected patient assessed as beta-D-dioxolane guanosine level at 500 mg, po bid on day 10 by LC-MS/MS analysis. Type of data set: ADME, organism-based. The conditions noted are these: in vivo. The method in brief:
as §2

Data set [10] relates to Homo sapiens. As to the kind of experiment: AUC (0 to 12 hrs) in HIV-1 infected patient assessed as beta-D-dioxolane guanosine level at 500 mg, po bid on day 10 coadministered with 300 mg, po bid zidovudine by LC-MS/MS analysis. Format: ADME, organism-based, Plasma. Details: time < 12 hr, dose 500 mg, route oral. The following applies: in vivo. The essentials: as §1
For data set [11], the system named is Homo sapiens. The experiment in a line: Half life in HIV-1 infected patient assessed as beta-D-dioxolane guanosine level at 500 mg, po bid on day 10 coadministered with 200 mg, po bid zidovudine by LC-MS/MS analysis. The conditions noted are these: in vivo. Type of data set: ADME, organism-based. The essentials: as §1
In data set [12] the test system is Homo sapiens. The experiment in a line: Cmax in HIV-1 infected patient assessed as beta-D-dioxolane guanosine level at 500 mg, po bid on day 10 coadministered with 200 mg, po bid zidovudine by LC-MS/MS analysis. Format: ADME, organism-based. Details: dose 500 mg, route oral. The following applies: in vivo. The method in brief: as §1
In data set [13] the test system is Homo sapiens. The experiment in a line: AUC (0 to 12 hrs) in HIV-1 infected patient assessed as beta-D-dioxolane guanosine level at 500 mg, po bid on day 10 coadministered with 200 mg, po bid zidovudine by LC-MS/MS analysis. Format: ADME, organism-based, Plasma. Details: time < 12 hr, dose 500 mg, route oral. The following applies: in vivo. The essentials: as §1

Data set [14] deals with Homo sapiens. The experiment in a line: Half life in HIV-1 infected patient assessed as beta-D-dioxolane guanosine level at 500 mg, po bid on day 10 coadministered with 300 mg, po bid zidovudine by LC-MS/MS analysis. The following applies: in vivo. Format: ADME, organism-based. The method in brief: as §1
For data set [15], the system named is Homo sapiens. As to the kind of experiment: Half life in HIV-1 infected patient assessed as beta-D-dioxolane guanosine level at 500 mg, po bid on day 10 by LC-MS/MS analysis. The following applies: in vivo. Type of data set: ADME, organism-based. The essentials:
as §1

Data set [16] in a line: Drug level in HIV-1 infected patient urine assessed as beta-D-dioxolane guanosine level at 500 mg, po bid on day 10 coadministered with 200 mg, po bid zidovudine by LC-MS/MS analysis. Type of data set: ADME, organism-based. The conditions noted are these: human, in vivo. The method in brief: as §3
Data set [17] has as its system Homo sapiens. As to the kind of experiment: Tmax in HIV-1 infected patient assessed as beta-D-dioxolane guanosine level at 500 mg, po bid on day 10 coadministered with 200 mg, po bid zidovudine by LC-MS/MS analysis. Format: ADME, organism-based. The conditions noted are these: in vivo. The method in brief: as §2
Data set [18] concerns Homo sapiens. As to the kind of experiment: Ratio of AUC (0 to 12 hrs) in HIV-1 infected patient assessed as beta-D-dioxolane guanosine level at 500 mg, po bid on day 10 coadministered with 200 mg, po bid zidovudine to AUC (0 to 12 hrs) in HIV-1 infected patient assessed as beta-D-dioxolane guanosine level at 500 mg, po bid on day 1 coadministered with 200 mg, po bid zidovudine. Type of data set: ADME, organism-based. The following applies: in vivo. The essentials:
as §1

For data set [19], the system named is Homo sapiens. The experiment in a line: Apparent oral clearance in HIV-1 infected patient assessed as beta-D-dioxolane guanosine level at 500 mg, po bid on day 10 coadministered with 200 mg, po bid zidovudine by LC-MS/MS analysis. Type of data set: ADME, organism-based. The conditions noted are these: in vivo. The essentials:
as §1

Data set [20] can be described thus: Drug level in HIV-1 infected patient urine assessed as beta-D-dioxolane guanosine level at 500 mg, po bid on day 10 by LC-MS/MS analysis. Format: ADME, organism-based. The conditions noted are these: human, in vivo. The method in brief: as §3
The subject of data set [21] is Homo sapiens. As to the kind of experiment: Ratio of AUC (0 to 12 hrs) in HIV-1 infected patient assessed as beta-D-dioxolane guanosine level at 500 mg, po bid on day 10 coadministered with 300 mg, po bid zidovudine to AUC (0 to 12 hrs) in HIV-1 infected patient assessed as beta-D-dioxolane guanosine level at 500 mg, po bid on day 1 coadministered with 300 mg, po bid zidovudine. Format: ADME, organism-based. The following applies: in vivo. The method in brief:
as §1

Data set [22] deals with Homo sapiens. The experiment in a line: Half life in HIV-1 infected patient assessed as beta-D-dioxolane guanosine level at 500 mg, po bid on day 1 by LC-MS/MS analysis. Type of data set: ADME, organism-based. The conditions noted are these: in vivo. The essentials:
as §1

Data set [23] relates to Homo sapiens. The experiment in a line: Apparent oral clearance in HIV-1 infected patient assessed as beta-D-dioxolane guanosine level at 500 mg, po bid on day 10 by LC-MS/MS analysis. Type of data set: ADME, organism-based. The conditions noted are these: in vivo. The method in brief:
as §1

What is called Cmax is the peak of the concentration-time curve. One may read the Tmax as the time at which the peak concentration occurs. For orientation: AUC means the area under the concentration-time curve, a measure of exposure. By CL/F is commonly meant clearance divided by bioavailability, as obtained after extravascular dosing. In the case of `Nc1nc2c(ncn2[C@H]2CO[C@@H](CO)O2)c(=O)[nH]1`, the “Ratio AUC” value in [1] came to 1.18; in [18] it was 0.91; in [21] it was 1.19. Moreover, the highest concentration (Cmax) in data set [2] is 1545 ng/mL; in [4] it was 1908 ng/mL; in [6], 1272 ng/mL; in data set [12], 1315 ng/mL. Besides, the Tmax in data set [3] was determined as 1.8 h; in data set [9], 1.3 h; in data set [17], 1.5 h. The AUC amounted to 6834 ng·h/mL in [5], 7658 ng·h/mL in [10] and 6225 ng·h/mL in [13]. Besides, the Drug uptake in data set [7] is 27.7%; in data set [16], 26.2%; in data set [20] it was 25.3%. Moreover, the CL/F in data set [8] came to 15.2 mL/min/kg; in data set [19], 15.8 mL/min/kg; in data set [23], 14.7 mL/min/kg. The t1/2 in data set [11] came out at 14.7 h; in data set [14], 14.8 h; in [15], 17.6 h; in data set [22] it was 2.5 h.

Source of the values: ChEMBL document CHEMBL1671679, “Lack of pharmacokinetic interaction between amdoxovir and reduced- and standard-dose zidovudine in HIV-1-infected individuals” (Antimicrob Agents Chemother, 2010).
